The subject of test [1] is Mycobacterium tuberculosis. The test is described as follows: Resistance factor, ratio of MIC for Mycobacterium bovis BCG ML1034 to MIC for wild-type Mycobacterium bovis BCG. Format: functional, variant bovis BCG. The method in brief:
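Resistance factor is the MABA MIC for BCG mutant ML1034 divided by the MIC for wild-type BCG. Both MICs were taken as ≥90% viability reduction, read by fluorescence (ex 530/em 590 nm).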

For test [2], the system named is Mycobacterium tuberculosis. The test is described as follows: Antimicrobial activity against wild-type Mycobacterium bovis BCG by microplate Alamar blue assay. The test is classed as functional. The settings on record: variant bovis BCG. In a few lines: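 Whole-cell M. bovis BCG (Institut Pasteur) MABA; mutants carried IS1096::Km insertions. Growth was in Middlebrook 7H9 with 0.2% glycerol, 0.05% Tween 80 and 10% OADC. Final drug ranges: ampicillin 62.5–2,000 μg/ml, vancomycin 1.25–40 μg/ml, streptomycin 0.25–8 μg/ml, chloramphenicol 4–128 μg/ml, tetracycline 0.5–16 μg/ml. MIC was the lowest concentration cutting viability ≥90%, read by fluorescence (ex 530/em 590 nm, room temperature).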
Background: Alamar Blue is a resazurin reagent that responds to reducing activity.

Data on 5 compounds can be found in ChEMBL document CHEMBL1275448, “Identification of a novel multidrug efflux pump of Mycobacterium tuberculosis” (2008).

≈ marks a conversion by molar mass, not a printed value.

As a reminder, the MIC is the least concentration at which growth counts as inhibited. With `CN[C@H](CC(C)C)C(=O)N[C@H]1C(=O)N[C@@H](CC(N)=O)C(=O)N[C@H]2C(=O)N[C@H]3C(=O)N[C@H](C(=O)N[C@H](C(=O)O)c4cc(O)cc(O)c4-c4cc3ccc4O)[C@H](O)c3ccc(c(Cl)c3)Oc3cc2cc(c3O[C@@H]2O[C@H](CO)[C@@H](O)[C@H](O)[C@H]2O[C@H]2C[C@](C)(N)[C@H](O)[C@H](C)O2)Oc2ccc(cc2Cl)[C@H]1O` [VANCOMYCIN], the Ratio in test [1] came out at 4. In test [2], the MIC was found to be 5 µg/mL (≈ 3.45 µM).
Regarding `CN[C@@H]1[C@H](O[C@H]2[C@H](O[C@H]3[C@H](O)[C@@H](O)[C@H](N=C(N)N)[C@@H](O)[C@@H]3N=C(N)N)O[C@@H](C)[C@]2(O)C=O)O[C@@H](CO)[C@H](O)[C@H]1O` [STREPTOMYCIN], the Ratio in test [1] came to 32. The same compound had an MIC in test [2] of 0.5 µg/mL (≈ 0.86 µM).
On to `CC1(C)S[C@@H]2[C@H](NC(=O)[C@H](N)c3ccccc3)C(=O)N2[C@H]1C(=O)O` [AMPICILLIN], for which the Ratio in test [1] worked out at 32. For the same compound, in test [2], the MIC came out at 62.5 µg/mL (≈ 179 µM).
For `O=C(N[C@H](CO)[C@H](O)c1ccc([N+](=O)[O-])cc1)C(Cl)Cl` [CHLORAMPHENICOL] the same measures were 64 and 8 µg/mL (≈ 24.8 µM).
As to `CN(C)[C@@H]1C(O)=C(C(N)=O)C(=O)[C@@]2(O)C(O)=C3C(=O)c4c(O)cccc4[C@@](C)(O)[C@H]3C[C@@H]12` [TETRACYCLINE], the Ratio in test [1] was over 8. In test [2], inhibition of growth (MIC) required 2 µg/mL (≈ 4.5 µM).
